Test results reported in ChEMBL document CHEMBL4376835, “Discovery of Nonpungent Transient Receptor Potential Vanilloid 1 (TRPV1) Agonist as Strong Topical Analgesic” (J Med Chem, 2020).
Calls of active or inactive are those of the source.

Experiments:
[1] = system: Mus musculus; assay: Induction of hypothermia in ICR mouse assessed as decrease in body temperature at 0.5 mg/kg, ip coadministered with capsaicin and measured for 7 hrs; format: functional, organism-based
[2] = Toxicity in ICR mouse assessed as skin irritation by measuring ear scratching administered topically and measured for 30 mins; conditions: in vivo, topical_or_ocular, 0.5 h
How it was run: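 Ear scratching test: a solution of the agent was applied to mouse ears, and scratching movements were counted over the following 30 min.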

[3] = Genotoxicity in Salmonella typhimurium TA100 incubated for 48 hrs by Ames test; format: toxicity; conditions: salmonella enterica subsp. enterica serovar typhimurium
[4] = Drug uptake in porcine skin assessed as dermal accumulation applied topically as carbopol-gel with 1% formulation measured for 8 hrs by Franz diffusion cell based in vitro transdermal delivery test; format: ADME, tissue-based, Sus scrofa, Zone of skin; conditions: pig
[5] = Genotoxicity in Salmonella typhimurium TA98 incubated for 48 hrs in presence of rat S9 by Ames test; format: toxicity, subcellular; conditions: salmonella enterica subsp. enterica serovar typhimurium, s9, 48 h
[6] = Systemic drug absorption in porcine skin assessed as drug accumulation in acceptor Franz cell applied topically as carbopol-gel with 1% formulation measured for 8 hrs by Franz diffusion cell based in vitro transdermal delivery test; format: ADME, tissue-based, Sus scrofa, Zone of skin; conditions: pig
[7] = Genotoxicity in Salmonella typhimurium TA100 incubated for 48 hrs in presence of rat S9 by Ames test; format: toxicity, subcellular; conditions: salmonella enterica subsp. enterica serovar typhimurium, s9, 48 h
[8] = Genotoxicity in CHO-WBLT cells assessed as chromosomal aberration incubated for 6 hrs in presence of rat S9 by FISH painting analysis; format: toxicity, subcellular, Cricetulus griseus; conditions: chinese hamster, s9, 6 h
[9] = Genotoxicity in Salmonella typhimurium TA1537 incubated for 48 hrs in presence of rat S9 by Ames test; format: toxicity, subcellular; conditions: salmonella enterica subsp. enterica serovar typhimurium, s9, 48 h
[10] = target: T1, Transient receptor potential cation channel subfamily V member 1 (Homo sapiens, UniProt Q8NER1); assay: Potency index, ratio of Ki of capsaicin to Ki for displacement of [3H]RTX from human TRPV1 expressed in CHO cells incubated for 60 mins by scintillation counting method; format: cell-based
[11] = Genotoxicity in Salmonella typhimurium TA1538 incubated for 48 hrs by Ames test; format: toxicity; conditions: salmonella enterica subsp. enterica serovar typhimurium
[12] = Genotoxicity in Salmonella typhimurium TA104 incubated for 48 hrs in presence of rat S9 by Ames test; format: toxicity, subcellular; conditions: salmonella enterica subsp. enterica serovar typhimurium, s9, 48 h
[13] = Genotoxicity in Salmonella typhimurium TA1535 incubated for 48 hrs in presence of rat S9 by Ames test; format: toxicity, subcellular; conditions: salmonella enterica subsp. enterica serovar typhimurium, s9, 48 h
[14] = target: Transient receptor potential cation channel subfamily V member 1 (Rattus norvegicus) (UniProt O35433); assay: Partial agonist activity at rat TRPV1 expressed in CHO cells assessed as maximal increase in 45Ca2+ uptake incubated for 5 mins by liquid scintillation counting method relative to capsaicin; format: cell-based
How it was run: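 Human or rat TRPV1 heterologously expressed in CHO cells; functional agonism read as 45Ca2+ uptake. Values are means of at least three experiments.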

[15] = Genotoxicity in Salmonella typhimurium TA1535 incubated for 48 hrs by Ames test; format: toxicity; conditions: salmonella enterica subsp. enterica serovar typhimurium
[16] = Toxicity in Sprague-Dawley rat assessed as pathological problems administered topically daily for 4 weeks; conditions: in vivo, topical_or_ocular, 672 h
How it was run: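 Rats given daily topical application for 4 weeks, then examined for pathological findings.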

[17] = system: Rattus norvegicus; assay: Analgesic activity against L5/L6 spinal nerve ligation-induced neuropathic pain Sprague-Dawley rat model assessed as decrease in neuropathic pain by measuring increase in paw withdrawal threshold in response to von frey filament at 5 to 10 mg/kg, ip compound administered at day 14 after ligation and measured up to 1.5 hrs after drug dosing by up and down method relative to control; format: functional
How it was run: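 Rat spinal nerve ligation model of neuropathic pain. Compound was given i.p. at 1, 2, 5 or 10 mg/kg; a gabapentin 65 mg/kg i.p. arm and a saline i.p. arm were run alongside. Von Frey withdrawal thresholds were taken pre-surgery and on days 1, 7 and 14, then at 0.5, 1 and 1.5 h post-dose. Mean±SEM, n=7-8.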

[18] = system: Rattus norvegicus; assay: Analgesic activity against L5/L6 spinal nerve ligation-induced neuropathic pain Sprague-Dawley rat model assessed as maximal decrease in neuropathic pain by measuring increase in paw withdrawal threshold in response to von frey filament at 1 to 4 mg/kg, sc compound administered at day 14 after ligation and measured at 30 mins after drug dosing by up and down method; format: functional, organism-based
How it was run: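 Rats with spinal nerve ligation were dosed s.c. Paw withdrawal threshold measured with von Frey filaments up to 1.5 h after dosing. Mean±SEM, n=7-8, compared with vehicle.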

[19] = Genotoxicity in ip dosed rat by micronucleus assay; format: toxicity, organism-based; conditions: in vivo
[20] = Genotoxicity in Salmonella typhimurium TA97 incubated for 48 hrs in presence of rat S9 by Ames test; format: toxicity, subcellular; conditions: salmonella enterica subsp. enterica serovar typhimurium, s9, 48 h
[21] = Genotoxicity in Salmonella typhimurium TA104 incubated for 48 hrs by Ames test; format: toxicity; conditions: salmonella enterica subsp. enterica serovar typhimurium
[22] = target: Transient receptor potential cation channel subfamily M member 8 (Mus musculus) (UniProt Q8R4D5); assay: Agonist activity at mouse TRPM8 expressed in HEK293 cells assessed as increase in calcium influx at 0.3 to 30 uM incubated for 1 min by Fluo-4-AM dye based FLIPR assay; format: cell-based
How it was run: (§1)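 Cells individually transfected with a single TRP channel (TRPV1, hTRPA1, mTRPA1, mTRPV3 or mTRPM8). Intracellular calcium influx recorded by FLIPR after the test compound was applied. Each cell type was also challenged with an agonist suited to its own TRP channel.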

[23] = Genotoxicity in Salmonella typhimurium TA102 incubated for 48 hrs by Ames test; format: toxicity; conditions: salmonella enterica subsp. enterica serovar typhimurium
[24] = Genotoxicity in CHL/IU cells by chromosomal aberration assay; format: toxicity, cell-based, Cricetulus griseus; conditions: chinese hamster
[25] = target: T1, Transient receptor potential cation channel subfamily V member 1; assay: Agonist activity at human TRPV1 expressed in HEK293 cells assessed as increase in calcium influx at 0.3 to 30 uM incubated for 1 min by Fluo-4-AM dye based FLIPR assay; format: cell-based; how it was run: as §1
[26] = target: Transient receptor potential cation channel subfamily V member 1 (Rattus norvegicus) (UniProt O35433); assay: Agonist activity at rat TRPV1 expressed in HEK293 cells assessed as increase in calcium influx at 0.3 to 30 uM incubated for 1 min by Fluo-4-AM dye based FLIPR assay; format: cell-based; how it was run: as §1
[27] = Genotoxicity in Salmonella typhimurium TA98 incubated for 48 hrs by Ames test; format: toxicity; conditions: salmonella enterica subsp. enterica serovar typhimurium
[28] = Genotoxicity in CHO-WBLT cells assessed as chromosomal aberration incubated for 6 hrs in presence of rat S9 by laser scan cytometry; format: toxicity, subcellular, Cricetulus griseus; conditions: chinese hamster, s9, 6 h
[29] = Genotoxicity in Salmonella typhimurium TA1537 incubated for 48 hrs by Ames test; format: toxicity; conditions: salmonella enterica subsp. enterica serovar typhimurium
[30] = target: Transient receptor potential cation channel subfamily A member 1 (Homo sapiens) (UniProt O75762); assay: Agonist activity at human TRPA1 expressed in HEK293 cells assessed as increase in calcium influx at 0.3 to 30 uM incubated for 1 min by Fluo-4-AM dye based FLIPR assay; format: cell-based; how it was run: as §1
[31] = system: Mus musculus; assay: Analgesic activity in ip dosed formalin-induced nociception ICR mouse model assessed as reduction in pain behaviour by measuring less licking of formalin injected hind paw pretreated with compound 30 mins prior to formalin induction measured during second phase (20-30 mins after formalin injection) by formalin test; format: functional
How it was run: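 Mice were dosed i.p. with 0.1–10 mg/kg, with vehicle and gabapentin (50, 100 mg/kg i.p.) arms. 2% formalin was injected into the dorsal hindpaw, and paw-licking time was recorded for the first phase (5 min) and the second phase (20–30 min). ED50 was taken from the dose–response. Mean±SEM, n=8.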

[32] = target: Transient receptor potential cation channel subfamily V member 1 (Rattus norvegicus, UniProt O35433); assay: Agonist activity at rat TRPV1 expressed in CHO cells assessed as increase in 45Ca2+ uptake incubated for 5 mins by liquid scintillation counting method; format: cell-based
How it was run: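 Human or rat TRPV1 heterologously expressed in CHO cells; agonism read as 45Ca2+ uptake, run as previously described. Values are the mean of at least three experiments.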

T1 sequence (Q8NER1 whole entry): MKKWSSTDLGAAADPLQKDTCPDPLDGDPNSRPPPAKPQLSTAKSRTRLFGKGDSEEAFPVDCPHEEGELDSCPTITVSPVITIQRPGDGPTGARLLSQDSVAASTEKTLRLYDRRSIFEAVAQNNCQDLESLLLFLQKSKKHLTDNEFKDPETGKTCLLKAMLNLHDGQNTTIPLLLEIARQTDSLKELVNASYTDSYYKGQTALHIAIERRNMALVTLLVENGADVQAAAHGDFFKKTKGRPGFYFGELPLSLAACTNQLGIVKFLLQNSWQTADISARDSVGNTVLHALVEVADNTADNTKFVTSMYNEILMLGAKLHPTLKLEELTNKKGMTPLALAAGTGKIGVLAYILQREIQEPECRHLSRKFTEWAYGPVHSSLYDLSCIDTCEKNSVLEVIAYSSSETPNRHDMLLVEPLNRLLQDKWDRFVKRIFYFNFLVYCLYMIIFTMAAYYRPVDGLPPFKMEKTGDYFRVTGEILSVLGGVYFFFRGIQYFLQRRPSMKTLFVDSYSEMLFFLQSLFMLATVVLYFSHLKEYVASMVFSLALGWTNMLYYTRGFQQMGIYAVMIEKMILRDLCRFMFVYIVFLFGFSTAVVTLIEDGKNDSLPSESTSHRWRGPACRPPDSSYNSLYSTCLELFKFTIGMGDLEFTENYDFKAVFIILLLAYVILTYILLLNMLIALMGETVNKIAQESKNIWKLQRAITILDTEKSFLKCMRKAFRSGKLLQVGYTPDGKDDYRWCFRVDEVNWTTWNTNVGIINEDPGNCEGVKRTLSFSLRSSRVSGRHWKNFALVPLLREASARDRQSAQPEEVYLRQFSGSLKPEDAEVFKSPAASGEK
Transient receptor potential cation channel subfamily V member 1 (Rattus norvegicus), sequence (O35433 whole entry): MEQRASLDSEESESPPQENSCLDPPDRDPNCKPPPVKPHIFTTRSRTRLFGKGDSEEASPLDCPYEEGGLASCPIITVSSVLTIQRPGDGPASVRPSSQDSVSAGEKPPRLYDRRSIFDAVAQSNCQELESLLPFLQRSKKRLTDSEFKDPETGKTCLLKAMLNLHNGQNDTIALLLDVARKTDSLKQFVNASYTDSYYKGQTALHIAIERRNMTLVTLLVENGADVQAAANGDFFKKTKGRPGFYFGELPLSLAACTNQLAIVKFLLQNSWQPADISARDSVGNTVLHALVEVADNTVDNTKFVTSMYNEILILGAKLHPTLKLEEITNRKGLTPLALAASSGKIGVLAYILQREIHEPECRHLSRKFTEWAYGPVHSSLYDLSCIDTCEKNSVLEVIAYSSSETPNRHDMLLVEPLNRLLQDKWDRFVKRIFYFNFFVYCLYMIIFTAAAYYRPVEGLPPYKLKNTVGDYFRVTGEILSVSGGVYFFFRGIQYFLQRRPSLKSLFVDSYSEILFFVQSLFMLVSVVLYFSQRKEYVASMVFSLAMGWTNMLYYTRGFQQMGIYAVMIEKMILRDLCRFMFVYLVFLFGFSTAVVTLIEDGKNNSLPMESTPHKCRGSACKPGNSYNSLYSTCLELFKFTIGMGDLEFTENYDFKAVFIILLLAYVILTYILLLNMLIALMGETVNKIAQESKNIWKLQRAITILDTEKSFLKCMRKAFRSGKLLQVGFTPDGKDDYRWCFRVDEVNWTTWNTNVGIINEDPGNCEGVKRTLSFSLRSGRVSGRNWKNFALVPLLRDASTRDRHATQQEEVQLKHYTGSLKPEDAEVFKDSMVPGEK
Transient receptor potential cation channel subfamily A member 1 (Homo sapiens), sequence (O75762 whole entry): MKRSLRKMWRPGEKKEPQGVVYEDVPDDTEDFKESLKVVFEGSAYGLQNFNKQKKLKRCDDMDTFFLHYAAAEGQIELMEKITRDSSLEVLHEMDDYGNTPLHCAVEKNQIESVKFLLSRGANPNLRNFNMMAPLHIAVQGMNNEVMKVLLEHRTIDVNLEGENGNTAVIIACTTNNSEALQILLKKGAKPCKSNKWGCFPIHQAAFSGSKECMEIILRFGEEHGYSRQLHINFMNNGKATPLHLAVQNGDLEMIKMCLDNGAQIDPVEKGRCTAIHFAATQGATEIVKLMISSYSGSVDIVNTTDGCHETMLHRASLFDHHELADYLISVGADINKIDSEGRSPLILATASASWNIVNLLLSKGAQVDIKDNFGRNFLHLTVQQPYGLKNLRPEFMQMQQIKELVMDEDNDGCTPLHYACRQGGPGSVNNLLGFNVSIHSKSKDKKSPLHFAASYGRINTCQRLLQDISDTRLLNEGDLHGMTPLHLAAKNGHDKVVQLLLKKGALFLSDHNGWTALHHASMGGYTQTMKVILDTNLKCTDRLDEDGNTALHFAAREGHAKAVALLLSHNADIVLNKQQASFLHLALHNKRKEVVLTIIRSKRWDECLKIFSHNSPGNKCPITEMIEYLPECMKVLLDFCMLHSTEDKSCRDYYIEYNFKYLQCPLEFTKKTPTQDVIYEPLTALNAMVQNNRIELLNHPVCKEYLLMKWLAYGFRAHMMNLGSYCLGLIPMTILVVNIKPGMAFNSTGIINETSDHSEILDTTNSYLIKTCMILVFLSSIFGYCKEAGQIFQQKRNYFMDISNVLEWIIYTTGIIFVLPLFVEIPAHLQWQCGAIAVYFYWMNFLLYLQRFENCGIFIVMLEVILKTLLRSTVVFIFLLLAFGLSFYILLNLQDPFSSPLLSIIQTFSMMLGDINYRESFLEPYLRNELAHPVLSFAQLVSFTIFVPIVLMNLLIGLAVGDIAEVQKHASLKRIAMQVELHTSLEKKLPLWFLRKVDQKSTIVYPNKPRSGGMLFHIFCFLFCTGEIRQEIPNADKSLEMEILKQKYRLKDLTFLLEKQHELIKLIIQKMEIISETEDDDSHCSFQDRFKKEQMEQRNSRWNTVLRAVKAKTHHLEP
Transient receptor potential cation channel subfamily M member 8 (Mus musculus), sequence (Q8R4D5 whole entry): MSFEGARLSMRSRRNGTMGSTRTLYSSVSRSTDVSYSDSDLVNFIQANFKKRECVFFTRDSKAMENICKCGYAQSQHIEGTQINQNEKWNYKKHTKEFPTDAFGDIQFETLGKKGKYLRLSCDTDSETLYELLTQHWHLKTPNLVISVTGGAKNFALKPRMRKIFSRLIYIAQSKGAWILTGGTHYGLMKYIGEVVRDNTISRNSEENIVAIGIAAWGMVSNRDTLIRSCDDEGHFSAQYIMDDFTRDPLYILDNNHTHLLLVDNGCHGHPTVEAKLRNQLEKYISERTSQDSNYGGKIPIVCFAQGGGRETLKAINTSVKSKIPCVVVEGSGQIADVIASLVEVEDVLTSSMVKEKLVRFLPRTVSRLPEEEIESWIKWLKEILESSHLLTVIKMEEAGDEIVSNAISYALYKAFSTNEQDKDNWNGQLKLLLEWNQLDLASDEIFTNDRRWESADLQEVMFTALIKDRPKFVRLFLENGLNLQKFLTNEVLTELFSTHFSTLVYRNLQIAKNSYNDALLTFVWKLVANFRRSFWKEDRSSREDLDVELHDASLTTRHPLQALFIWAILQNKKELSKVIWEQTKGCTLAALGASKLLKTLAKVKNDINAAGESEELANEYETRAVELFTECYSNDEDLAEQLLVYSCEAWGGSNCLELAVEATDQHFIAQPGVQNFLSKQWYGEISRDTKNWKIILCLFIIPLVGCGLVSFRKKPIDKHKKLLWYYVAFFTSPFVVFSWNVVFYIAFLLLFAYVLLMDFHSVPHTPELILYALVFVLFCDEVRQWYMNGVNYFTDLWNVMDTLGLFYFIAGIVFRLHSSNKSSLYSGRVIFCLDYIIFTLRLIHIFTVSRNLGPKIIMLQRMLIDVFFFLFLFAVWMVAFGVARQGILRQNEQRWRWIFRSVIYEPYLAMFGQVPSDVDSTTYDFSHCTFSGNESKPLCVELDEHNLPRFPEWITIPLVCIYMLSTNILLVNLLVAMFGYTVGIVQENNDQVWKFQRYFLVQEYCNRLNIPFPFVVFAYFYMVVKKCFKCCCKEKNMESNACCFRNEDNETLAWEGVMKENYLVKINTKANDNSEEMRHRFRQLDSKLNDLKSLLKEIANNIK
Transient receptor potential cation channel subfamily V member 1 (Rattus norvegicus, UniProt O35433), sequence (O35433 whole entry): as the sequence (O35433 whole entry) above

Compound: CC(C)(C)c1nc(-c2cccc(Cl)c2)c(CNC(=O)Nc2ccc(CO)c(F)c2)s1
- Activity [1]: Active
- Activity [2]: Non-Toxic
- Activity [3]: Non-Toxic
- Drug uptake [4]: Active
- Activity [5]: Non-Toxic
- Drug absorption [6]: Not Active
- Activity [7]: Non-Toxic
- Activity [8]: Non-Toxic
- Activity [9]: Non-Toxic
- Ratio Ki [10]: 80
- Activity [11]: Non-Toxic
- Activity [12]: Non-Toxic
- Activity [13]: Non-Toxic
- Activity [14]: 50 to 60%
- Activity [15]: Non-Toxic
- Activity [16]: Non-Toxic
- MPE [17]: 100%
- Activity [18]: Active
- Activity [19]: Non-Toxic
- Activity [20]: Non-Toxic
- Activity [21]: Non-Toxic
- Activity [22]: inactive
- Activity [23]: Non-Toxic
- Activity [24]: Non-Toxic
- Activity [25]: Active
- Activity [26]: Active
- Activity [27]: Non-Toxic
- Activity [28]: Non-Toxic
- Activity [29]: Non-Toxic
- Activity [30]: inactive
- Activity [31]: Dose-dependent effect
- ED50 [31]: 0.16 mg/kg
- EC50 [32]: 93 nM
